tested on: MDA-MB-468; assay: Cytotoxicity against human MDA-MB-468 cells after 5 days by sulforhodamine B assay; assay type: functional; conditions: Homo sapiens, MDA-MB-468, 120 h
Method in brief: (§1)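 Cancer lines were seeded at 800–6000 cells per well according to growth rate, 24 h before compound overlay. After culture, cells were fixed in situ and stained with sulforhodamine B. GI50 values were derived by curve fitting.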

Row | SMILES | GI50
1 | O=C(NCC1(N2CCOCC2)CCCCC1)c1ccc2[nH]nc(-c3ccc(N4CCOCC4)cc3)c2c1 | 190 nM
2 | CN1CCC(Oc2ccc(-c3n[nH]c4ccc(NC(=O)C(c5ccsc5)C5CCCC5)cc34)cc2)CC1 (racemic) | 190 nM
3 | CN1CCC(Oc2ccc(-c3n[nH]c4ccc(C(=O)NC(c5ccsc5)C5CCCC5)cc34)cc2)CC1 (racemic) | 90 nM

tested on: not listed separately; assay: Half life in rat liver microsomes at 1 uM by LC-MS analysis; assay type: ADME; conditions: liver microsomes

Row | half-life at 1 µM | SMILES
4 | 1.5 min | O=C(NCC1(N2CCOCC2)CCCCC1)c1ccc2[nH]nc(-c3ccc(N4CCOCC4)cc3)c2c1
5 | 15 min | CN1CCC(Oc2ccc(-c3n[nH]c4ccc(NC(=O)C(c5ccsc5)C5CCCC5)cc34)cc2)CC1 (racemic)
6 | 24 min | CN1CCC(Oc2ccc(-c3n[nH]c4ccc(C(=O)NC(c5ccsc5)C5CCCC5)cc34)cc2)CC1 (racemic)

biological target: Vascular endothelial growth factor receptor 2 (Homo sapiens, UniProt P35968); assay: Inhibition of recombinant KDR (unknown origin) preincubated for 15 mins prior to ATP addition by FRET-based homogenous assay; conditions: not given
Sequence (P35968 whole entry): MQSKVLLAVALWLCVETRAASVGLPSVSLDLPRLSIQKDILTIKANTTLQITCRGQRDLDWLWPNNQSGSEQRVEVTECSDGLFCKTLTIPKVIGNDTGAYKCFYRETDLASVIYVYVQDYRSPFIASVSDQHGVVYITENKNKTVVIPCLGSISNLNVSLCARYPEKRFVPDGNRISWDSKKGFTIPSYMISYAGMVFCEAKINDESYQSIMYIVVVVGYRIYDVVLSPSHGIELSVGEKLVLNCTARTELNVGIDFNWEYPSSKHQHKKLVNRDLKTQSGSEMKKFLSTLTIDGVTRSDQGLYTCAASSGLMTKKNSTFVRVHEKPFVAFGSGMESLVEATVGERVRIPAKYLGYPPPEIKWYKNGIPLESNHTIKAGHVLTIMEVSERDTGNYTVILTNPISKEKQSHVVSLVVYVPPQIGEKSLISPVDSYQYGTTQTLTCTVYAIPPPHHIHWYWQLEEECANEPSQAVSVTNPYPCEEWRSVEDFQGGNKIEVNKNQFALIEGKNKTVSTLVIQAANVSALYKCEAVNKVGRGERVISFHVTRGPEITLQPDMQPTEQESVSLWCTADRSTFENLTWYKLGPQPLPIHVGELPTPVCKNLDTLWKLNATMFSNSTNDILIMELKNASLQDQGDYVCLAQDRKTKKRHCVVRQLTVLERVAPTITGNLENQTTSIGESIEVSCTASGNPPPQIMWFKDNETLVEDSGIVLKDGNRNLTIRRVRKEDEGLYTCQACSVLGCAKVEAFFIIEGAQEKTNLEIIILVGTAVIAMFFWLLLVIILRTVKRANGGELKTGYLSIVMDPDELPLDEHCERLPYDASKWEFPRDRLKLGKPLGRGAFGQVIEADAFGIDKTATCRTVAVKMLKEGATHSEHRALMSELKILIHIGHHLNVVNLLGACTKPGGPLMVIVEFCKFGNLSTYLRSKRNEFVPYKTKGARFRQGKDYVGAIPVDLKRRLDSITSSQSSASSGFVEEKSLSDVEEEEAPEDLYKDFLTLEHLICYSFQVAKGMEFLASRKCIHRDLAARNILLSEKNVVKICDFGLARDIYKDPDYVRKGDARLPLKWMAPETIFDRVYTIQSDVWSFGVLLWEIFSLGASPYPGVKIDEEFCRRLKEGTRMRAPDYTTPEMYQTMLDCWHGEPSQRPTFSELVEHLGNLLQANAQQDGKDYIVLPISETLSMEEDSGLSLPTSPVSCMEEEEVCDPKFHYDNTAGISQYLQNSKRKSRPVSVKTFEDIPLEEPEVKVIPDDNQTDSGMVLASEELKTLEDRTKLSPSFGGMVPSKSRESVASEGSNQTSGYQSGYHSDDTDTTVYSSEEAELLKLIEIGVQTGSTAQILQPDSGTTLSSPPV

Row | IC50 | SMILES
7 | 3800 nM | O=C(NCC1(N2CCOCC2)CCCCC1)c1ccc2[nH]nc(-c3ccc(N4CCOCC4)cc3)c2c1
8 | 2900 nM | CN1CCC(Oc2ccc(-c3n[nH]c4ccc(C(=O)NC(c5ccsc5)C5CCCC5)cc34)cc2)CC1 (racemic)

biological target: T1, Aurora kinase A (Homo sapiens, UniProt O14965); assay: Inhibition of recombinant AURKA (unknown origin) preincubated for 15 mins prior to ATP addition by FRET-based homogenous assay; conditions: not given
T1 sequence (O14965 whole entry): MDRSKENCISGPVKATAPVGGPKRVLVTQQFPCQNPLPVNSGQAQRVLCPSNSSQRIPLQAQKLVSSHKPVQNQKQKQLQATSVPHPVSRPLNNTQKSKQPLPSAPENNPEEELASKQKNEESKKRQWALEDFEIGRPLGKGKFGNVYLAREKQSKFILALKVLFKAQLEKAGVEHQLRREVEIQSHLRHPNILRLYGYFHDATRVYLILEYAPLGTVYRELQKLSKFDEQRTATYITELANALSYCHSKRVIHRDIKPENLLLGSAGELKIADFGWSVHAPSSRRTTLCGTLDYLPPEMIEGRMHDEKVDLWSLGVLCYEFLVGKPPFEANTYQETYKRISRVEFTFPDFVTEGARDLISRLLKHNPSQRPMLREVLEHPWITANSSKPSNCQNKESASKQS

Row | IC50 | SMILES
9 | 2300 nM | O=C(NCC1(N2CCOCC2)CCCCC1)c1ccc2[nH]nc(-c3ccc(N4CCOCC4)cc3)c2c1
10 | 2300 nM | CN1CCC(Oc2ccc(-c3n[nH]c4ccc(NC(=O)C(c5ccsc5)C5CCCC5)cc34)cc2)CC1 (racemic)
11 | 2000 nM | CN1CCC(Oc2ccc(-c3n[nH]c4ccc(C(=O)NC(c5ccsc5)C5CCCC5)cc34)cc2)CC1 (racemic)

biological target: Aurora kinase B/Inner centromere protein (Homo sapiens, UniProt Q96GD4); assay: Inhibition of AURKB/INCENP (unknown origin) preincubated for 15 mins prior to ATP addition by FRET-based homogenous assay; assay type: protein-complex assay; conditions: not given
Method in brief: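 The enzyme was AURKB/INCENP in a FRET-based homogeneous assay run to kit specifications, with ATP at 128 μM. […] Each IC50 came from a single determination, reported with its standard fitting error.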

Aurora kinase B/Inner centromere protein, sequence (Q96GD4 whole entry): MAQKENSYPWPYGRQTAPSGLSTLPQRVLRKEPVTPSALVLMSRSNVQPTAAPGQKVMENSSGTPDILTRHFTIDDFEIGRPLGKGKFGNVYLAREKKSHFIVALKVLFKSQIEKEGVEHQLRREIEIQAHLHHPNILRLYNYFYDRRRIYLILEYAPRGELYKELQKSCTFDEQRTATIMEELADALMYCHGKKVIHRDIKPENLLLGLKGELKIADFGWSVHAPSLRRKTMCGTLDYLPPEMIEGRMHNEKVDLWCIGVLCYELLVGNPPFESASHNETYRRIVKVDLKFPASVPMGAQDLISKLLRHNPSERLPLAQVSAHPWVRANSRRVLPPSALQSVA
Aurora kinase B/Inner centromere protein, sequence (Q9NQS7 whole entry, further chain): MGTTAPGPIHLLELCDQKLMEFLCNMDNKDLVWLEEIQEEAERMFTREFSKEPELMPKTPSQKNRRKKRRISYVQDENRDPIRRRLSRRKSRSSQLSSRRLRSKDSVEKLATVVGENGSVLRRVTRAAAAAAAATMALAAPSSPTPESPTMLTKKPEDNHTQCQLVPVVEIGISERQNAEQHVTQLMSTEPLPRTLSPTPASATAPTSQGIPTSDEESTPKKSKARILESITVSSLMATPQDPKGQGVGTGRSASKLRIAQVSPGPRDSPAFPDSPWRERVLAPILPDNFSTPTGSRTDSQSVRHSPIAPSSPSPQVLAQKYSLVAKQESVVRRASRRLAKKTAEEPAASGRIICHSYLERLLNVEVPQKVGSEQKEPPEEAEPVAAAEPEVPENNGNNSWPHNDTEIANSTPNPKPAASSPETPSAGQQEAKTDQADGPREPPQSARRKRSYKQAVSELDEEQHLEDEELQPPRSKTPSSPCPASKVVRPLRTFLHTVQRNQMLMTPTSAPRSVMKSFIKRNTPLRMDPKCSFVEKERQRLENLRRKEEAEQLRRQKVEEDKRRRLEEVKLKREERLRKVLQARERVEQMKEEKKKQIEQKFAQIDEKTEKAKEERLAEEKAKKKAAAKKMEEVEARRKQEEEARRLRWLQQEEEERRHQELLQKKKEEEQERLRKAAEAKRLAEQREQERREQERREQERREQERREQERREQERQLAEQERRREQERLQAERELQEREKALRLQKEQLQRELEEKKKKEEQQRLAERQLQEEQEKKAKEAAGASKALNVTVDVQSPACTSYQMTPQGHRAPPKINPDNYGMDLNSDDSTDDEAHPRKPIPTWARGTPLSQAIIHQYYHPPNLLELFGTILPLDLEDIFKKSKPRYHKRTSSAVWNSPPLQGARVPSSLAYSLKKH

Row | SMILES | IC50
12 | O=C(NCC1(N2CCOCC2)CCCCC1)c1ccc2[nH]nc(-c3ccc(N4CCOCC4)cc3)c2c1 | 750 nM
13 | O=C(N[C@H](c1ccccn1)C1CCCC1)c1ccc2[nH]nc(-c3ccc(N4C5CCC4COC5)cc3)c2c1 | 1400 nM

tested on: not listed separately; assay: Cytotoxicity against human HCT116 cells after 5 days by sulforhodamine B assay; assay type: functional, HCT-116; conditions: Homo sapiens, HCT-116, 120 h; method in brief: as §1

Row | SMILES | GI50
14 | O=C(NCC1(N2CCOCC2)CCCCC1)c1ccc2[nH]nc(-c3ccc(N4CCOCC4)cc3)c2c1 | 39 nM
15 | CN1CCC(Oc2ccc(-c3n[nH]c4ccc(NC(=O)C(c5ccsc5)C5CCCC5)cc34)cc2)CC1 (racemic) | 59 nM
16 | CN1CCC(Oc2ccc(-c3n[nH]c4ccc(C(=O)NC(c5ccsc5)C5CCCC5)cc34)cc2)CC1 (racemic) | 17 nM

biological target: T2, Dual specificity protein kinase TTK (Homo sapiens, UniProt P33981); assay: Inhibition of amino terminal GST-fused full length human TTK using His6-SUMO-TTK-N as substrate preincubated for 15 mins prior to ATP addition by indirect ELISA detection system; conditions: not given
T2 sequence (P33981 whole entry): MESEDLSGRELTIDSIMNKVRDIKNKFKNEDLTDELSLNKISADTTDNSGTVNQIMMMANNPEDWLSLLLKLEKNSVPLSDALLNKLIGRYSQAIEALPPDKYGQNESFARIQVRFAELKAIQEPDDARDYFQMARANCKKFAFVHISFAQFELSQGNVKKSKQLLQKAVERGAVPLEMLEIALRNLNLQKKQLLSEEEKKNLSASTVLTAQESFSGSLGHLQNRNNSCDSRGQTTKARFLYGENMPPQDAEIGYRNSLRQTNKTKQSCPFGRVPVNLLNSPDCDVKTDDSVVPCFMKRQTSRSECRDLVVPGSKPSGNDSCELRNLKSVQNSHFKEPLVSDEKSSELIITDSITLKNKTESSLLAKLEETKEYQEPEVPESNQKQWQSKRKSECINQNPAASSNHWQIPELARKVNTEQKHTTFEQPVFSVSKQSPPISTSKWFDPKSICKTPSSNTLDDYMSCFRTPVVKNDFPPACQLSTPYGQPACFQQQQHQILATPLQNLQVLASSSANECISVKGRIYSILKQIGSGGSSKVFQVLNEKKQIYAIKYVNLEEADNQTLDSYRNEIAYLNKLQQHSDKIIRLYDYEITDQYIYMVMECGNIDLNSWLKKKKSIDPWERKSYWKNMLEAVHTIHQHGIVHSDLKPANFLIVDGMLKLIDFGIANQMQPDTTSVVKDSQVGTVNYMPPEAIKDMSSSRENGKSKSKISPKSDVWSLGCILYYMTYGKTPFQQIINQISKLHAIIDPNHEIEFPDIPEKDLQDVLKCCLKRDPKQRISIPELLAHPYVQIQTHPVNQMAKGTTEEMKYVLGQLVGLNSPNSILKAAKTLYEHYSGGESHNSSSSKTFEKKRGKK

Row | IC50 | SMILES
17 | 7.7 nM | O=C(NCC1(N2CCOCC2)CCCCC1)c1ccc2[nH]nc(-c3ccc(N4CCOCC4)cc3)c2c1
18 | 8 nM | CN1CCC(Oc2ccc(-c3n[nH]c4ccc(NC(=O)C(c5ccsc5)C5CCCC5)cc34)cc2)CC1 (racemic)
19 | 2.7 nM | CN1CCC(Oc2ccc(-c3n[nH]c4ccc(C(=O)NC(c5ccsc5)C5CCCC5)cc34)cc2)CC1 (racemic)

biological target: Cytochrome P450 3A4 (Homo sapiens, UniProt P08684); assay: Inhibition of human CYP3A4 using BFC as substrate preincubated for 10 mins followed by enzyme/substrate addition measured after 30 mins by fluorescence assay; assay type: ADME; conditions: not given
Sequence (P08684 whole entry): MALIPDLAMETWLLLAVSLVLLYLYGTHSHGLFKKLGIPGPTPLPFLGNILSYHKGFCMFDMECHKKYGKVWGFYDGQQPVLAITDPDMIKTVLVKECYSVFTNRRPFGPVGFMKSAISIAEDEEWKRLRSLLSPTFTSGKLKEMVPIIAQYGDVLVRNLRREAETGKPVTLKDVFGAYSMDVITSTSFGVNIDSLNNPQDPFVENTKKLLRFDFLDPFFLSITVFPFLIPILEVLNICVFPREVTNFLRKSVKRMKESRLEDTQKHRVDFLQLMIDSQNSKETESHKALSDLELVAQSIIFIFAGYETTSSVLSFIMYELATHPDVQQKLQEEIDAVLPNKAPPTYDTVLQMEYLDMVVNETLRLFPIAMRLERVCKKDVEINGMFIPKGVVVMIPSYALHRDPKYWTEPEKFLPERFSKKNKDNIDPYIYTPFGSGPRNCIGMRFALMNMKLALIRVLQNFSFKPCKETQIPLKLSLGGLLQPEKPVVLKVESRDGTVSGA

Row | SMILES | IC50
20 | O=C(N[C@H](c1ccccn1)C1CCCC1)c1ccc2[nH]nc(-c3ccc(N4C5CCC4COC5)cc3)c2c1 | 930 nM

tested on: not listed separately; assay: Oral bioavailability in Sprague-Dawley rat at 5 mg/kg by LC-MS/MS analysis; assay type: ADME, organism-based; conditions: in vivo

Row | SMILES | bioavailability
21 | O=C(N[C@H](c1ccccn1)C1CCCC1)c1ccc2[nH]nc(-c3ccc(N4C5CCC4COC5)cc3)c2c1 | 39%

tested on: not listed separately; assay: Half life in mouse liver microsomes at 1 uM by LC-MS analysis; assay type: ADME; conditions: liver microsomes

Row | half-life at 1 µM | SMILES
22 | 1.7 min | O=C(NCC1(N2CCOCC2)CCCCC1)c1ccc2[nH]nc(-c3ccc(N4CCOCC4)cc3)c2c1
23 | 29 min | CN1CCC(Oc2ccc(-c3n[nH]c4ccc(NC(=O)C(c5ccsc5)C5CCCC5)cc34)cc2)CC1 (racemic)
24 | 21 min | CN1CCC(Oc2ccc(-c3n[nH]c4ccc(C(=O)NC(c5ccsc5)C5CCCC5)cc34)cc2)CC1 (racemic)

Reference: ChEMBL document CHEMBL3421533, “The Discovery of Orally Bioavailable Tyrosine Threonine Kinase (TTK) Inhibitors: 3-(4-(heterocyclyl)phenyl)-1H-indazole-5-carboxamides as Anticancer Agents” (J Med Chem, 2015)
